Results on 34 compounds are retold here after ChEMBL document CHEMBL1155435, “Design, synthesis and evaluation of constrained tetrahydroimidazopyrimidine derivatives as antagonists of corticotropin-releasing factor type 1 receptor (CRF1R)” (Bioorg Med Chem Lett, 2010).

For data set [1], the target named is T1, Corticotropin-releasing factor receptor 1 (Homo sapiens, UniProt P34998).
T1 sequence (P34998 whole entry): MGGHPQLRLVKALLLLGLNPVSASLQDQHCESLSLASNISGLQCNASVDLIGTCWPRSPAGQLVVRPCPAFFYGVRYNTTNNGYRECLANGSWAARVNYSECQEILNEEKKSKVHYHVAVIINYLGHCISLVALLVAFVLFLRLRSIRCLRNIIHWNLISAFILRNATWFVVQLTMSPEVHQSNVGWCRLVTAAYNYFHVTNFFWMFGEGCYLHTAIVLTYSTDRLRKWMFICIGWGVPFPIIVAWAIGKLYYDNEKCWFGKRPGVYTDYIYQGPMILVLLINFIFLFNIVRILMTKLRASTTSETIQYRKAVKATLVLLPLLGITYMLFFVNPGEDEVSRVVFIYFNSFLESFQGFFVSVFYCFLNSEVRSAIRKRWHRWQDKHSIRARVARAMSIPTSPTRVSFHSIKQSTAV
The data set is described as follows: Displacement of [125I]Tyr-o-CRF from human CRFR1 expressed in human IMR32 cells. Type of data set: cell-based, IMR-32. The procedure, abridged: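 Radioligand displacement of [125I]-Tyr-o-CRF from human CRF1 receptor expressed endogenously on intact IMR-32 human neuroblastoma cells. The protocol follows an earlier report.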

For another data set, the system named is Mus musculus. Nature of the data set: Anxiolytic activity in ip dosed mouse assessed as decrease reduction of stretched attenuated postures by canopy test. Format: functional. The procedure, abridged:
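Mouse canopy test for anxiety-like behaviour. Compound was given ip in cremophor/DMSO/water (1:1:8) at several doses. The read-out was the total count of stretched attend postures. The protocol follows an earlier report.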

Data set [2] can be described thus: Drug level in mouse brain at 32 mg/kg, ip after 30 mins. Type of data set: ADME, organism-based. Set-up: dose 32 mg/kg, route intraperitoneal. The following applies: read-out: Drug uptake. In a few lines:
(§1)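 Mice were dosed ip at 32 mg/kg in cremophor/DMSO/water (1:1:8). Brain and plasma were sampled at 30 min and 1 h after dosing. Brain level is given as ng compound per g brain, alongside the brain/plasma concentration ratio.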

The nature of data set [3]: Ratio of drug level in mouse brain to plasma at 32 mg/kg, ip after 30 mins. Format: ADME, organism-based. The arrangement: dose 32 mg/kg, route intraperitoneal. The procedure, abridged: as §1
The nature of data set [4]: Drug level in mouse brain at 32 mg/kg, ip after 1 hr. The following applies: read-out: Drug uptake. Type of data set: ADME, organism-based. Set-up: dose 32 mg/kg, route intraperitoneal. The procedure, abridged:
as §1

A short description of data set [5]: Ratio of drug level in mouse brain to plasma at 32 mg/kg, ip after 1 hr. Type of data set: ADME, organism-based. The arrangement: dose 32 mg/kg, route intraperitoneal. In a few lines:
as §1

The structures appear in SMILES notation. The source made the active and inactive calls. The calls are words filed in the database; no cut-off is given here.

Compound `CCCN(CC1CC1)C(=O)c1c(CC)nc2n1CCC(=O)N2c1c(C)cc(C)cc1C` came in with an inhibition constant (Ki) in data set [1] above 5000 nM.

For the compound `Cc1cc(C)c(N2CCCn3c2nc(C(F)(F)F)c3CN2CCCCC2)c(C)c1`, in data set [1], the affinity, expressed as Ki, was 245 nM.

`CCCN(CC1CC1)C(=O)c1c(C)nc2n1CCC(=O)N2c1c(C)cc(C)cc1C` had a Ki in data set [1] above 5000 nM.

On to `CCCN(CCC)C(=O)c1c(CC)nc2n1CCC(=O)N2c1c(C)cc(C)cc1C`, for which the Ki in data set [1] was above 5000 nM.

As to `Cc1cc(C)c(N2C(=O)CCn3c2nc(C)c3C(=O)N2CCOCC2)c(C)c1`, the Ki in data set [1] is above 5000 nM.

In turn, `CCCN(CC1CCC1)C(=O)c1c(C)nc2n1CCCN2c1c(C)cc(C)cc1C` registered a Ki in data set [1] of 3300 nM. That is a single-digit micromolar value.

The compound `C=CCN(CC=C)C(=O)c1c(CC)nc2n1CCC(=O)N2c1c(C)cc(C)cc1C` came in with a Ki in data set [1] above 5000 nM.

In data set [1], `Cc1cc(C)c(N2CCCn3c2nc(C(F)(F)F)c3CN2CCCN(C)CC2)c(C)c1` displayed a Ki above 5000 nM.

The compound `Cc1cc(C)c(N2C(=O)CCn3c2nc(C)c3C(=O)N2CCN(c3ccccc3F)CC2)c(C)c1` displayed a Ki in data set [1] above 5000 nM.

For the compound `Cc1cc(C)c(N2CCCn3c2nc(C(F)(F)F)c3CN2CCSCC2)c(C)c1`, the Ki in data set [1] came out at 441 nM.

In data set [1], `CCCN(CCC(F)(F)F)Cc1c(C(F)(F)F)nc2n1CCCN2c1c(C)cc(C)cc1C` registered a Ki of 63 nM.

For `C=CCN(CCC)C(=O)c1c(C)nc2n1CCCN2c1c(C)cc(C)cc1C`, the Ki in data set [1] was above 5000 nM.

In the case of `CCCN(Cc1ccccc1)C(=O)c1c(C)nc2n1CCCN2c1c(C)cc(C)cc1C`, in data set [1], the Ki is above 5000 nM.

For `Cc1cc(C)c(N2CCCn3c2nc(C(F)(F)F)c3CN(CC2CC2)CC(F)(F)F)c(C)c1`, in data set [1], the Ki is 8 nM.

`C=CCN(CC=C)C(=O)c1c(C)nc2n1CCC(=O)N2c1c(C)cc(C)cc1C`: in data set [1], the Ki is above 5000 nM.

In turn, `CCCN(CC1CC1)C(=O)c1c(C)nc2n1CCCN2c1c(C)cc(C)cc1C` came in with a Ki in data set [1] above 5000 nM.

For `CCCN(CCC)C(=O)c1c(C)nc2n1CCC(=O)N2c1c(C)cc(C)cc1C`, in data set [1], the Ki is above 5000 nM.

`Cc1cc(C)c(N2CCCn3c2nc(C(F)(F)F)c3CN(CC2CCC2)CC(F)(F)F)c(C)c1` came in with a Ki in data set [1] of 27 nM.

Consider `C=CCN(CC=C)C(=O)c1c(C(F)(F)F)nc2n1CCCN2c1c(C)cc(C)cc1C`, for which the Ki in data set [1] turned out to be 19 nM.

Consider `Cc1cc(C)c(N2CCCn3c2nc(C(F)(F)F)c3CN(CC2CC2)CC(F)(F)C(F)(F)F)c(C)c1`, for which the affinity in data set [1], expressed as Ki, was 14 nM. The Ki values of the last two compounds are within 1.5-fold of each other.

In turn, `CCCN(Cc1c(C(F)(F)F)nc2n1CCCN2c1c(C)cc(C)cc1C)CC1CCC1` returned a Ki in data set [1] of 21 nM.

In data set [1], `CCCN(CC1CC1)C(=O)c1c(CC)nc2n1CCCN2c1c(C)cc(C)cc1C` gave a Ki of 2300 nM. Compared with the last compound, the Ki is about 110-fold higher.

In the case of `CCCCN(CC)C(=O)c1c(CC)nc2n1CCC(=O)N2c1c(C)cc(C)cc1C`, the Ki in data set [1] is above 5000 nM.

As for `CCN(Cc1c(C(F)(F)F)nc2n1CCCN2c1c(C)cc(C)cc1C)CC1CC1`, in data set [1], the Ki was determined as 31 nM.

`Cc1cc(C)c(N2CCCn3c2nc(C(F)(F)F)c3CN2CC=CCC2)c(C)c1` returned a Ki in data set [1] of 364 nM. Compared with the last compound, the Ki is about 12-fold higher.

`Cc1cc(C)c(N2CCCn3c2nc(C(F)(F)F)c3CN2CCOCC2)c(C)c1`: in data set [1], the Ki is 1510 nM.

Consider `CCCN(CCc1ccccc1)Cc1c(C(F)(F)F)nc2n1CCCN2c1c(C)cc(C)cc1C`, for which the Ki in data set [1] was determined as 67 nM.

Take `CCCN(Cc1c(C(F)(F)F)nc2n1CCCN2c1c(C)cc(C)cc1C)CC1CC1`: the Ki in data set [1] is 32 nM. Also, the result in the data set on Mus musculus was Active. For the same compound, the concentration at 0.5 h in data set [2] was 352 ng/g. Besides, the Kp at 0.5 h in data set [3] was determined as 1.2. Further, the concentration at 1 h in data set [4] was found to be 217 ng/g. In addition, in data set [5], the Kp at 1 h stood at 1.

`CCCN(CCc1ccccc1)C(=O)c1c(C)nc2n1CCCN2c1c(C)cc(C)cc1C` showed a Ki in data set [1] of 1700 nM.

As to `CCc1nc2n(c1C(=O)N(CC)Cc1ccccc1)CCC(=O)N2c1c(C)cc(C)cc1C`, the Ki in data set [1] was above 5000 nM.

In turn, `CCCN(CC1CC1)C(=O)c1c(C(F)(F)F)nc2n1CCCN2c1c(C)cc(C)cc1C` yielded a Ki in data set [1] of 1200 nM.

Consider `C=CCN(CCC)Cc1c(C(F)(F)F)nc2n1CCCN2c1c(C)cc(C)cc1C`, for which the Ki in data set [1] was found to be 48 nM.

On to `Cc1cc(C)c(N2CCCn3c2nc(C)c3C(=O)N(CC2CC2)CC2CC2)c(C)c1`, for which, in data set [1], the Ki worked out at 3400 nM. Against the preceding compound, the Ki is about 71-fold higher.

As for `Cc1cc(C)c(N2CCCn3c2nc(C(F)(F)F)c3CN(CCc2ccccc2)CC(F)(F)F)c(C)c1`, the Ki in data set [1] turned out to be 38 nM.
